Results on 10 compounds are retold here after ChEMBL document CHEMBL1140053, “Discovery of antimycobacterial spiro-piperidin-4-ones: an atom economic, stereoselective synthesis, and biological intervention” (J Med Chem, 2008).

For test [1], the system named is Mycobacterium tuberculosis. The test is described as follows: Antimycobacterial activity against Mycobacterium tuberculosis H37Rv ATCC 35801 infected in CD1 mouse assessed as bacterial load in lungs at 25 mg/kg, ip after 10 days. In kind it is functional. To be noted: route intraperitoneal. The method, boiled down:
(§1)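 Six-week-old female CD-1 mice, six per group, infected via caudal vein with approximately 10⁷ viable organisms. Intraperitoneal dosing at 25 mg/kg began 10 days post-inoculation and continued for 10 days. At 35 days post-infection, spleens and right lungs were homogenized and plated in serial 10-fold dilutions on 7H10 agar, incubated at 37 °C, 4 weeks. CFU compared with vehicle-treated controls.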

Test [2] relates to Mycobacterium tuberculosis. Kind of test: Antimycobacterial activity against Mycobacterium tuberculosis H37Rv ATCC 35801 infected in CD1 mouse assessed as bacterial load in spleen at 25 mg/kg, ip after 10 days. In kind it is functional. To be noted: route intraperitoneal. The method, boiled down: as §1
Test [3] relates to Mycolicibacterium smegmatis. Kind of test: Antimycobacterial activity against Mycobacterium smegmatis MC2 by agar dilution method. In kind it is functional. On the technique in general: Agar dilution tests growth on a series of plates holding different concentrations.
The test system of test [4] is Mycobacterium tuberculosis. Kind of test: Antimycobacterial activity against Mycobacterium tuberculosis H37Rv by agar dilution method. In kind it is functional.
The test system of the next test is Vero. The test is described as follows: Cytotoxicity against african green monkey Vero cells after 72 hrs by MTT assay. In kind it is cell-based. The following applies: Chlorocebus sabaeus. On the technique in general: Formazan colour is commonly taken as a measure of viable cells.
Test [5] is described as follows: Selectivity index, ratio of IC50 for african green monkey Vero cells to MIC for mycobacterium. In kind it is functional. The method, boiled down: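 Selectivity index taken as IC50/MIC. IC50 comes from Vero cells exposed to serial dilutions up to 62.5 µg/mL for 72 h, with viability read by MTT conversion to formazan. MIC comes from agar dilution in Middlebrook 7H11 with OADC at pH 7.40, run in duplicate, and is the lowest concentration giving complete growth inhibition.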

Values after ≈ are worked out from the molar mass of the structure shown.

In general, MIC refers to the least concentration at which growth counts as inhibited. As for `NNC(=O)c1ccncc1` [ISONIAZID], the log10cfu in test [1] is given as 5.61; in test [2], 4.92. In addition, the MIC was 45.6 µg/mL (≈ 332 µM) in test [3] and 0.36 µg/mL (≈ 2.63 µM) in test [4].

For orientation: IC50 means the point on the concentration scale where inhibition reaches its midpoint. As for `COc1ccccc1/C=C1\CN(C)C[C@@]2(C1=O)[C@@H](c1ccccc1OC)[C@H](c1ccccc1)N[C@@]21C(=O)Nc2ccccc21` (racemic), the MIC in test [3] and in test [4] was 1.33 µg/mL (≈ 2.27 µM) throughout. The IC50 in the test with Vero amounted to 107 µM.

In the case of `Cc1ccccc1/C=C1\CN(C)C[C@@]2(C1=O)[C@@H](c1ccccc1C)[C@H](c1ccccc1)N[C@@]21C(=O)Nc2ccccc21` (racemic), the figures for the MIC in test [3] and in test [4] were 11.3 µg/mL (≈ 20.4 µM) and 2.82 µg/mL (≈ 5.09 µM), respectively. In the test with Vero, this compound displayed a half-inhibitory concentration (IC50) of 113 µM.

As to `COc1ccc(/C=C2\CN(C)C[C@@]3(C2=O)[C@@H](c2ccc(OC)cc2)CN(C)[C@@]32C(=O)Nc3ccccc32)cc1` (racemic), the minimal inhibitory concentration (MIC) in test [3] was 2.98 µg/mL (≈ 5.69 µM); in test [4], 0.75 µg/mL (≈ 1.43 µM). Moreover, the IC50 with Vero was determined as 120 µM.

On to `CN1C/C(=C\c2ccc(Cl)cc2Cl)C(=O)[C@]2(C1)[C@@H](c1ccc(Cl)cc1Cl)CN(C)[C@@]21C(=O)Nc2ccccc21` (racemic), for which the values for the MIC in test [3] and in test [4] were 5.21 µg/mL (≈ 8.66 µM) and 1.29 µg/mL (≈ 2.15 µM), respectively. The same compound had an IC50 in the test with Vero of 104 µM.

As for `CN1C/C(=C\c2ccc(F)cc2)C(=O)[C@]2(C1)[C@@H](c1ccc(F)cc1)[C@H](c1ccccc1)N[C@@]21C(=O)Nc2ccccc21` (racemic), the log10cfu came out at 6.01 in test [1] and 5.2 in test [2]. In addition, the results for the MIC in test [3] and in test [4] were 0.69 µg/mL (≈ 1.23 µM) and 0.07 µg/mL (≈ 0.125 µM), respectively. In the test with Vero, half-maximal inhibition (IC50) was put at 111 µM. Also, the “Selectivity Index” value in test [5] was 1634.

Regarding `COc1ccccc1/C=C1\CN(C)C[C@@]2(C1=O)[C@@H](c1ccccc1OC)[C@@H]1CCCN1[C@@]21C(=O)Nc2ccccc21` (racemic), the MIC in test [3] was 2.84 µg/mL (≈ 5.17 µM); in test [4] it was 0.71 µg/mL (≈ 1.29 µM). In addition, in the test with Vero, the IC50 worked out at 114 µM.

For the compound `CN1C/C(=C\c2ccc(Cl)cc2Cl)C(=O)[C@]2(C1)[C@@H](c1ccc(Cl)cc1Cl)[C@H](c1ccccc1)N[C@@]21C(=O)Nc2ccccc21` (racemic), the MIC in test [3] is 9.43 µg/mL (≈ 14.2 µM); in test [4], 2.35 µg/mL (≈ 3.54 µM). In the test with Vero, this compound registered an IC50 of 94.3 µM.

Take `CN1C/C(=C\c2ccco2)C(=O)[C@]2(C1)[C@@H](c1ccco1)CN(C)[C@@]21C(=O)Nc2ccccc21` (racemic): the MIC in test [3] came out at 0.88 µg/mL (≈ 1.98 µM); in test [4] it was 1.76 µg/mL (≈ 3.97 µM). The compound also displayed an IC50 in the test with Vero of 141 µM.

Regarding `CN1C/C(=C\c2cccc3ccccc23)C(=O)[C@]2(C1)[C@@H](c1cccc3ccccc13)[C@@H]1CCCN1[C@@]21C(=O)Nc2ccccc21` (racemic), the MIC in test [3] came to 10.6 µg/mL (≈ 18 µM); in test [4], 2.65 µg/mL (≈ 4.49 µM). In addition, the IC50 in the test on Vero was found to be 106 µM.
